Test results as given in ChEMBL document CHEMBL1153722, “Design, synthesis, and characterization of peptide-based rab geranylgeranyl transferase inhibitors” (J Med Chem, 2009).
pIC50: −log10 of the molar value. Peptide text beside a SMILES is read from it. * marks the point of attachment. Hydrocinnamoyl = O=C(CCc1ccccc1)*; pNA = O=[N+]([O-])c1ccc(N*)cc1; Undecanoyl = CCCCCCCCCCC(=O)*; Nicotinoyl = O=C(c1cccnc1)*; Morpholide = C1CN(*)CCO1; Cbz = O=C(OCc1ccccc1)*; NHBn = c1ccc(CN*)cc1; NHPh = c1ccc(N*)cc1; NHNH2 = NN*; NHOH = ON*

Target: not listed separately
Test: Inhibition of rat recombinant Rab geranylgeranyltransferase iin presence of canine Rab7 and rat REP1 by NBD-FPP based continuous fluorimetric assay
Procedure, shortened: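 Continuous fluorometric assay in 96/384-well format: 3 μM Rab7, 3 μM REP1, 9 μM NBD-FPP and 400 nM RabGGTase, with or without inhibitor. IC50 was calculated from three independent measurements.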

Structure (SMILES) | pIC50
CCCCCCCCCCCOc1ccc(C(=O)N[C@@H](Cc2ccc(O)cc2)C(=O)N[C@@H](Cc2ccc(O)cc2)C(=O)N[C@@H](Cc2ccc(O)cc2)C(=O)NCCCCN)cc1 | 4.94
CCCCCc1ccc(CCC(=O)N[C@H](Cc2ccc(O)cc2)C(=O)N[C@@H](Cc2ccc(O)cc2)C(=O)N[C@@H](C[Si]2(C)CCCCC2)C(=O)O)cc1 | 4.72
O=C(CNC(=O)c1coc(-c2ccccc2)n1)N[C@@H](Cc1ccccc1)C(=O)N[C@@H](Cc1cn(Cc2ccccc2)cn1)C(=O)O | < 4.30
O=C(CNC(=O)c1coc(-c2ccccc2)n1)N[C@@H](Cc1ccccc1)C(=O)N[C@@H](Cc1c[nH]cn1)C(=O)O | 4.35
O=C(CNC(=O)c1csc(-c2cccnc2)n1)N[C@@H](Cc1ccccc1)C(=O)N[C@@H](Cc1cn(C(c2ccccc2)(c2ccccc2)c2ccccc2)cn1)C(=O)O | 4.43
CN(C(=O)[C@H](Cc1c[nH]cn1)NC(=O)OCc1ccccc1OCc1ccccc1)[C@H](CN[C@@H](Cc1ccccc1)C(=O)O)Cc1ccc(O)cc1 | 4.71
O=C(CNC(=O)c1csc(-c2cccnc2)n1)N[C@@H](Cc1ccccc1)C(=O)N[C@@H](Cc1c[nH]cn1)C(=O)O | < 4.30
O=C(CNC(=O)[C@H](Cc1c[nH]cn1)NC(=O)c1coc(-c2ccccc2)n1)N[C@@H](Cc1ccccc1)C(=O)O | < 4.30
O=C(CNC(=O)[C@H](Cc1c[nH]cn1)NC(=O)c1coc(-c2ccccc2)n1)N[C@@H](Cc1c[nH]cn1)C(=O)O | < 4.30
CN(C(=O)[C@H](Cc1c[nH]cn1)NC(=O)OCc1ccccc1)[C@@H](Cc1ccccc1)C(=O)N[C@H](Cc1ccc(O)cc1)C(=O)NO | 4.87
CCCCCc1ccc(CCC(=O)N[C@H](Cc2c[nH]cn2)C(=O)N(C)[C@H](CN[C@@H](Cc2ccccc2)C(=O)O)Cc2ccccc2)cc1 | 4.72

Species on record: Rattus norvegicus
Test: Inhibition of rat recombinant Rab geranylgeranyltransferase at 100 uM in presence of canine Rab7 and rat REP1 NBD-FPP based continuous fluorimetric assay
Procedure, shortened: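 Continuous fluorometric assay in 96/384-well format: 3 μM Rab7, 3 μM REP1, 9 μM NBD-FPP and 400 nM RabGGTase, with or without inhibitor. […] IC50 was calculated from three independent measurements.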

Structure (SMILES) | inhibition
COc1ccc(C[C@@H](C(=O)N(C)[C@@H](Cc2ccccc2)C(=O)O)N(C)C(=O)[C@@H](Cc2ccc(O)cc2)NC(=O)OCc2ccccc2)cc1 | 25%
CCCCCCCCCCCOc1ccc(C(=O)N[C@@H](Cc2ccc(O)cc2)C(=O)N[C@@H](Cc2ccc(O)cc2)C(=O)N[C@@H](Cc2ccc(O)cc2)C(=O)O)cc1 | 106%
C=CCCCCCCCCCOC(=O)[C@H](CO)NC(=O)[C@H](Cc1ccccc1)NC(=O)[C@H](CO)NC(=O)CCc1ccccc1 | 84%
O=C(CNC(=O)[C@H](Cc1ccc(O)cc1)NCCc1ccc(F)cc1)N[C@@H](Cc1ccc(O)cc1)C(=O)N1CCOCC1 | 92%
CC(C)CCNC(=O)[C@H](Cc1ccccc1)NC(=O)[C@H](CC(C)C)NC(=O)[C@@H]1CCCN1C(=O)/C=C/c1ccccc1 | 104%
NNC(=O)[C@H](CCC(N)=O)NC(=O)[C@H](Cc1ccccc1)NC(=O)CNC(=O)CCc1ccccc1 (Hydrocinnamoyl-Gly-Phe-Gln-NHNH2) | 93%
CCCCCCCCCCOc1ccc(C(=O)N[C@@H](Cc2c[nH]cn2)C(=O)N[C@@H](Cc2c[nH]cn2)C(=O)N[C@@H](CO)C(=O)NCCCn2ccnc2)cc1 | 52%
O=C(CCc1ccccc1)N[C@@H](CO)C(=O)N[C@@H](Cc1ccccc1)C(=O)N[C@@H](CO)C(=O)NCc1ccccc1 (Hydrocinnamoyl-Ser-Phe-Ser-NHBn) | 95%
CC(C)C[C@H](NC(=O)[C@H](COC(C)(C)C)NC(=O)[C@H](Cc1ccccc1)NC(=O)/C=C/c1ccc(F)cc1)C(N)=O | 83%
O=C(CNC(=O)c1coc(-c2ccccc2)n1)N[C@@H](Cc1cn(C(c2ccccc2)(c2ccccc2)c2ccccc2)cn1)C(=O)N[C@@H](Cc1ccccc1)C(=O)O | 77%
CCCCCCCCCCC(=O)N[C@@H](Cc1c[nH]cn1)C(=O)N[C@@H](Cc1ccccc1)C(=O)N[C@@H](Cc1ccc(O)cc1)C(=O)O (Undecanoyl-His-Phe-Tyr-OH) | 70%
NCCCC[C@H](NC(=O)CCc1ccccc1)C(=O)N[C@@H](Cc1c[nH]cn1)C(=O)N[C@@H](CO)C(=O)NC1CCCCC1 | 98%
NC(=O)CC[C@H](NC(=O)[C@H](Cc1ccccc1)NC(=O)[C@H](CO)NC(=O)CCc1ccccc1)C(=O)Nc1ccc([N+](=O)[O-])cc1 (Hydrocinnamoyl-Ser-Phe-Gln-pNA) | 93%
CC#CCOC(=O)[C@H](Cc1ccccc1)NC(=O)[C@H](Cc1ccccc1)NC(=O)[C@H](CC(C)C)NC(=O)/C=C/c1ccccc1 | 61%
CCCCCCCCCCC(=O)N[C@@H](Cc1c[nH]cn1)C(=O)N[C@@H](Cc1ccccc1)C(=O)N[C@@H](Cc1ccc(O)cc1)C(N)=O (Undecanoyl-His-Phe-Tyr-NH2) | 45%
CCCCCCCCCCC(=O)N[C@@H](Cc1c[nH]cn1)C(=O)N[C@@H](Cc1ccccc1)C(=O)N[C@@H](Cc1ccc(O)cc1)C(=O)NOC(C)(C)C | 76%
CC(C)(C)Oc1ccc(C[C@H](NC(=O)CNC(=O)[C@H](Cc2ccc(OC(C)(C)C)cc2)NC(=O)c2coc(-c3ccccc3)n2)C(=O)O)cc1 | 75%
O=C(CNC(=O)c1coc(-c2ccccc2)n1)N[C@@H](Cc1c[nH]cn1)C(=O)N[C@@H](Cc1c[nH]cn1)C(=O)O | 96%
NC(=O)CC[C@H](NC(=O)[C@H](Cc1ccccc1)NC(=O)CNC(=O)CCc1ccccc1)C(=O)N1CCOCC1 (Hydrocinnamoyl-Gly-Phe-Gln-Morpholide) | 89%
O=C(CNC(=O)[C@H](Cc1ccc(O)cc1)NC(=O)c1ccc(F)cc1)N[C@@H](Cc1ccc(O)cc1)C(=O)NCc1ccccc1 | 60%
O=C(CNC(=O)[C@H](Cc1cn(C(c2ccccc2)(c2ccccc2)c2ccccc2)cn1)NC(=O)c1coc(-c2ccccc2)n1)N[C@@H](Cc1c[nH]c2ccccc12)C(=O)O | 74%
O=C(N[C@@H](Cc1ccccc1)C(=O)N[C@@H](Cc1ccccc1)C(=O)N[C@@H](Cc1ccc(O)cc1)C(=O)O)OCc1ccccc1 (Cbz-Phe-Phe-Tyr-OH) | 9%
O=C(N[C@@H](CO)C1=N[C@H](C(=O)O)CO1)c1coc(-c2ccccc2)n1 | 93%
O=C(CNC(=O)[C@H](Cc1ccc(O)cc1)NC(=O)c1ccc(F)cc1)N[C@@H](Cc1ccc(O)cc1)C(=O)Nc1ccccc1 | 97%

Structure (SMILES) | inhibition
C=CCCCOC(=O)[C@H](CCC(N)=O)NC(=O)[C@H](Cc1ccccc1)NC(=O)[C@@H](NC(=O)/C=C/c1ccccc1)[C@@H](C)O | 102%
O=C(CCc1ccccc1)N[C@@H](CO)C(=O)N[C@@H](Cc1ccccc1)C(=O)N[C@@H](CO)C(=O)Nc1ccccc1 (Hydrocinnamoyl-Ser-Phe-Ser-NHPh) | 89%
COC(=O)[C@H](CCC(N)=O)NC(=O)[C@H](NC(=O)[C@H]1CCCN1C(=O)c1ccc([N+](=O)[O-])c(NC(C)=O)c1)C(C)C | 98%
CC(C)C[C@H](NC(=O)[C@H](COC(C)(C)C)NC(=O)[C@H](Cc1ccccc1)NC(=O)c1ccc(-c2ccccc2)cc1)C(=O)O | 81%
CON(C)C(=O)[C@H](CCC(=O)O)NC(=O)[C@H](C)NC(=O)[C@@H](NC(=O)c1ccc(-c2ccccc2)cc1)[C@@H](C)O | 102%
C=CCCCOC(=O)[C@H](CCC(N)=O)NC(=O)[C@H](C)NC(=O)[C@@H](NC(=O)c1ccc(-c2ccccc2)cc1)[C@@H](C)O | 89%
C[C@@H](O)[C@H](NC(=O)/C=C/c1ccccc1)C(=O)N[C@@H](Cc1ccccc1)C(=O)N[C@@H](CCC(N)=O)C(=O)O | 83%
CCCCCCCCCCCCCC(=O)OC[C@H](NC(=O)CNC(=O)[C@H](COC(=O)CCCCCCCCCCCCC)NC(=O)c1coc(-c2ccccc2)n1)C(=O)O | 106%
CC(C)C[C@H](NC(=O)[C@H](CO)NC(=O)[C@H](Cc1ccccc1)NC(=O)CCc1ccccc1)C(N)=O | 100%
NCCCC[C@H](NC(=O)CCc1ccccc1)C(=O)N[C@@H](Cc1c[nH]cn1)C(=O)N[C@@H](CO)C(=O)NCc1cccc(F)c1 | 96%
CC[C@H](C)[C@H](NC(=O)[C@H](Cc1ccccc1)NC(=O)c1cccnc1)C(=O)N[C@@H](CCCNC(=N)N)C(=O)OC (Nicotinoyl-Phe-Ile-Arg-OMe) | 105%
CC(C)C[C@H](NC(=O)[C@@H]1CCCN1C(=O)/C=C/c1ccccc1)C(=O)N[C@@H](Cc1ccccc1)C(=O)O | 80%
O=C(CNC(=O)[C@H](Cc1c[nH]cn1)NC(=O)OCc1ccccc1)N[C@@H](Cc1ccc(O)cc1)C(=O)Nc1nccs1 | 82%
CCCCCCCCCCC(=O)N[C@@H](Cc1ccc(O)cc1)C(=O)N[C@@H](Cc1c[nH]cn1)C(=O)N[C@@H](Cc1c[nH]cn1)C(=O)NO (Undecanoyl-Tyr-His-His-{NHOH}) | 84%
CC(C)C[C@H](NC(=O)/C=C/c1ccccc1)C(=O)N[C@@H](Cc1ccc(Br)cc1)C(=O)N[C@@H](Cc1ccccc1)C(=O)OCc1ccccc1 | 55%
C[C@H](NC(=O)[C@@H](NC(=O)c1ccc(-c2ccccc2)cc1)[C@@H](C)O)C(=O)N[C@@H](CCC(=O)O)C(=O)NN | 89%
CC(C)C[C@H](NC(=O)[C@H](CO)NC(=O)[C@H](Cc1ccccc1)NC(=O)/C=C/c1ccc(F)cc1)C(=O)Nc1nccs1 | 94%
C[C@H](NC(=O)/C=C/c1ccc(F)cc1)C(=O)NCC(=O)N[C@@H](Cc1ccc(O)cc1)C(=O)O | 76%
O=C(CNC(=O)[C@H](Cc1ccc(O)cc1)NC(=O)CCc1ccc(F)cc1)N[C@@H](Cc1ccc(O)cc1)C(=O)O | 86%
O=C(CCNC(=O)[C@H](Cc1c[nH]cn1)NC(=O)OCc1ccccc1)N[C@@H](Cc1ccc(O)cc1)C(=O)Nc1nccs1 | 73%
CCCCCCCCCCOc1ccc(C(=O)N[C@@H](Cc2c[nH]cn2)C(=O)N[C@@H](Cc2c[nH]cn2)C(=O)N[C@@H](CO)C(=O)OCCN)cc1 | 70%
NC(=O)[C@H](CO)NC(=O)CNC(=O)[C@H](CO)NC(=O)CCc1ccccc1 (Hydrocinnamoyl-Ser-Gly-Ser-NH2) | 85%
CCCCCCCCCCC(=O)N[C@@H](Cc1c[nH]cn1)C(=O)N[C@@H](Cc1ccccc1)C(=O)N[C@@H](Cc1ccc(O)cc1)C(=O)NO (Undecanoyl-His-Phe-Tyr-{NHOH}) | 89%
